Experimental data taken from ChEMBL document CHEMBL4007489, “First Bispecific Inhibitors of the Epidermal Growth Factor Receptor Kinase and the NF-κB Activity As Novel Anticancer Agents” (J Med Chem, 2017).
pIC50: −log10 of the molar value. Calls of active or inactive are those of the source. The rule behind the calls is not given here.

What was measured:
[1] = target: Transcription factor p65 (Homo sapiens) (UniProt Q04206); experiment: Inhibition of IL-1beta-stimulated nuclear translocation of GFP-tagged NF-kappaB-p65 (unknown origin) expressed in CHO cells at 15 uM preincubated with IL-1beta for 30 mins followed by compound addition by fluorescence assay; type: cell-based
[2] = target: Transcription factor p65 (Homo sapiens) (UniProt Q04206); experiment: Inhibition of NF-kappaB-p65 binding to NF-kappaB response element oligonucleotide in nuclear extracts of 12 hrs compound pre-treated human MDA-MB-231 cells at 2.5 to 15 uM by ELISA
How it was run: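 MDA-MB-231 cells treated with compound or DMSO for 12 h; in some runs TNFα (20 ng/mL final) added for a further 20 min at 37 °C. Nuclear extracts prepared on ice and protein measured by Bradford. 5 μg of extract incubated on plate-immobilized NF-κB response element oligonucleotide. Bound complexes detected with anti-p65 primary and HRP secondary antibody, read at 450 nm. Specificity checked by competition with free oligonucleotide; triplicates.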

MDA-MB-231 [3] = experiment: (§1) Antitumor activity against human MDA-MB-231 cells xenografted in NMRI nu/nu mouse at 25 mg/kg, sc administered 5 days post tumor cell inoculation treated for 14 days followed by treatment pause for 6 days followed by treatment continuation on every second day until day 28 measured on day 7, 14 and day 28; type: functional, organism-based
How it was run: (§2)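 MDA-MB-231 cells, 2 × 10^6 per site in Matrigel, injected into both flanks of female NMRI nu/nu mice about 8 weeks old; 6 mice per group. From day 5 after inoculation (day 1), sc dosing in PBS/propylene glycol 80:20. Dosing every weekday for 14 days, then a 6-day pause, then every second day from day 21 to sacrifice on day 28. Tumor diameters measured weekly by calipers; unpaired two-tailed t test against vehicle.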

[4] = target: Transcription factor p65 (Homo sapiens) (UniProt Q04206); experiment: Inhibition of IL-1beta-stimulated nuclear translocation of GFP-tagged NF-kappaB-p65 (unknown origin) expressed in CHO cells at 15 uM preincubated with IL-1beta for 30 mins followed by compound addition in presence of Pluronic F127 by fluorescence assay; type: cell-based
[5] = Solubility in water; type: physicochemical; details: buffer
[6] = target: Receptor tyrosine-protein kinase erbB-4 (Homo sapiens) (UniProt Q15303); details: 0.5 uM
[7] = target: T1, Epidermal growth factor receptor (Homo sapiens, UniProt P00533); experiment: biochemical; type: cell-based
cells = type: cell-based; details: Homo sapiens, U-937
MDA-MB-231 [8] = experiment: cells; type: functional; details: Homo sapiens, MDA-MB-231, 48 h
[9] = target: Serine/threonine-protein kinase pim-1 (Homo sapiens, UniProt P11309); experiment: Inhibition of human recombinant full length His-tagged PIM-1 expressed in baculovirus expression system
Homo sapiens = organism: Homo sapiens; experiment: Inhibition of TNFalpha-stimulated NF-kappaB (unknown origin) expressed in human U937 cells at 5 uM incubated for 3 hrs followed by TNFalpha stimulation measured after 2.5 hrs by luciferase reporter gene assay; type: cell-based
[10] = Half life in Sprague-Dawley rat liver microsomes assessed as parent compound remaining at 0.5 uM in presence of NADPH by LC-MS/MS analysis; type: ADME, microsome
[11] = Blood clearance in Sprague-Dawley rat by LC-MS/MS analysis; type: ADME
[12] = Cmax in NMRI nu/nu mouse at 10 mg/kg, sc administered as single dose by LC-MS analysis; type: ADME, organism-based; parameters: dose 10 mg/kg, route subcutaneous; details: in vivo
How it was run: (§3)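 Female NMRI nu/nu mice (28−32 g), nine animals per compound. Single sc injection of 10 mg/kg, formulated at 1 mg/mL in PBS/propylene glycol (80:20, v/v) by ultrasonication. Blood sampled at 10 min, 30 min, 1, 3, 8 and 24 h, two samples per animal, into heparinized tubes. Plasma proteins precipitated with acetonitrile containing griseofulvin internal standard. Quantified by LC-MS against calibration standards prepared in drug-free plasma.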

[13] = Tmax in NMRI nu/nu mouse at 10 mg/kg, sc administered as single dose by LC-MS analysis; type: ADME, organism-based; details: in vivo; how it was run: as §3
[14] = Drug uptake in NMRI nu/nu mouse at 10 mg/kg, sc administered as single dose after 24 hrs by LC-MS analysis; type: ADME, organism-based; details: in vivo, read-out: Drug uptake; how it was run: as §3
[15] = Half life in NMRI nu/nu mouse at 10 mg/kg, sc administered as single dose by LC-MS analysis; type: ADME, organism-based; details: in vivo; how it was run: as §3
[16] = AUC (0 to 24 hrs) in NMRI nu/nu mouse at 10 mg/kg, sc administered as single dose by LC-MS analysis; type: ADME, organism-based; parameters: dose 10 mg/kg, time < 24 hr, route subcutaneous; details: in vivo; how it was run: as §3
[17] = AUC (0 to infinity) in NMRI nu/nu mouse at 10 mg/kg, sc administered as single dose by LC-MS analysis; type: ADME, organism-based; parameters: dose 10 mg/kg, route subcutaneous, time infinity; details: in vivo; how it was run: as §3
[18] = Apparent oral clearance in NMRI nu/nu mouse at 10 mg/kg, sc administered as single dose by LC-MS analysis; type: ADME, organism-based; details: in vivo; how it was run: as §3
MDA-MB-231 [19] = experiment: Antitumor activity against human MDA-MB-231 cells xenografted in NMRI nu/nu mouse at 10 mg/kg, sc administered 5 days post tumor cell inoculation treated for 14 days followed by treatment pause for 6 days measured after 21 days; type: functional, organism-based; how it was run: as §2
Mus musculus [20] = experiment: as §1, with “Toxicity in” for “Antitumor activity against”, “xenografted” for “xenografted in”, “mouse assessed as anomalous behaviour” for “mouse”, “10” for “25”; type: organism-based; details: in vivo
How it was run: (§4)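 Mice bearing MDA-MB-231 xenografts were monitored for behaviour and body weight over the 28-day sc dosing schedule. Organ morphology was inspected after sacrifice.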

Mus musculus [21] = experiment: as §1, with “Toxicity in” for “Antitumor activity against”, “xenografted” for “xenografted in”, “mouse assessed as effect on organ morphology” for “mouse”, “10” for “25”; type: organism-based; details: in vivo
How it was run: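 Female NMRI nu/nu mice (~8 weeks old) received 2 × 10^6 MDA-MB-231 cells in Matrigel into each flank. Dosing began 5 days later (day 1), with 6 mice per group. Compound or vehicle was given sc in PBS/propylene glycol (80:20, v/v) at 1 mg/mL. Behaviour and body weight were followed. Organs were inspected morphologically after sacrifice on day 28.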

Mus musculus [22] = experiment: as §1, with “Toxicity in” for “Antitumor activity against”, “xenografted” for “xenografted in”, “mouse assessed as effect on body weight” for “mouse”, “10” for “25”; type: organism-based; details: in vivo; how it was run: as §4
Mus musculus [23] = experiment: Toxicity in NMRI nu/nu mouse assessed as anomalous behaviour at 10 mg/kg, sc administered as single dose; type: organism-based; details: in vivo
Mus musculus [24] = experiment: Toxicity in NMRI nu/nu mouse assessed as effect on organ morphology at 10 mg/kg, sc administered as single dose; type: organism-based; details: in vivo
MDA-MB-231 [25] = experiment: as §1, with “10” for “25”; type: functional, organism-based; how it was run: as §2
[26] = target: Receptor tyrosine-protein kinase erbB-4 (Homo sapiens) (UniProt Q15303); experiment: Inhibition of N-terminal GST-tagged human recombinant ERBB4 expressed in baculovirus expression system
[27] = target: T1, Epidermal growth factor receptor; details: at 150 nM
MDA-MB-231 [28] = experiment: Growth inhibition of human MDA-MB-231 cells at 20 uM after 48 hrs by MTT assay; type: functional, cell-based
How it was run: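 MDA-MB-231 cells seeded at 45000 per well and left to adhere overnight; compounds added after 24 h. Incubated a further 48 h at 37 °C. MTT added for 1 h, then cells lysed with 10% SDS in 0.01 N HCl for at least 2 h at 37 °C. Absorbance read at 570 nm.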

T1 sequence (P00533 whole entry): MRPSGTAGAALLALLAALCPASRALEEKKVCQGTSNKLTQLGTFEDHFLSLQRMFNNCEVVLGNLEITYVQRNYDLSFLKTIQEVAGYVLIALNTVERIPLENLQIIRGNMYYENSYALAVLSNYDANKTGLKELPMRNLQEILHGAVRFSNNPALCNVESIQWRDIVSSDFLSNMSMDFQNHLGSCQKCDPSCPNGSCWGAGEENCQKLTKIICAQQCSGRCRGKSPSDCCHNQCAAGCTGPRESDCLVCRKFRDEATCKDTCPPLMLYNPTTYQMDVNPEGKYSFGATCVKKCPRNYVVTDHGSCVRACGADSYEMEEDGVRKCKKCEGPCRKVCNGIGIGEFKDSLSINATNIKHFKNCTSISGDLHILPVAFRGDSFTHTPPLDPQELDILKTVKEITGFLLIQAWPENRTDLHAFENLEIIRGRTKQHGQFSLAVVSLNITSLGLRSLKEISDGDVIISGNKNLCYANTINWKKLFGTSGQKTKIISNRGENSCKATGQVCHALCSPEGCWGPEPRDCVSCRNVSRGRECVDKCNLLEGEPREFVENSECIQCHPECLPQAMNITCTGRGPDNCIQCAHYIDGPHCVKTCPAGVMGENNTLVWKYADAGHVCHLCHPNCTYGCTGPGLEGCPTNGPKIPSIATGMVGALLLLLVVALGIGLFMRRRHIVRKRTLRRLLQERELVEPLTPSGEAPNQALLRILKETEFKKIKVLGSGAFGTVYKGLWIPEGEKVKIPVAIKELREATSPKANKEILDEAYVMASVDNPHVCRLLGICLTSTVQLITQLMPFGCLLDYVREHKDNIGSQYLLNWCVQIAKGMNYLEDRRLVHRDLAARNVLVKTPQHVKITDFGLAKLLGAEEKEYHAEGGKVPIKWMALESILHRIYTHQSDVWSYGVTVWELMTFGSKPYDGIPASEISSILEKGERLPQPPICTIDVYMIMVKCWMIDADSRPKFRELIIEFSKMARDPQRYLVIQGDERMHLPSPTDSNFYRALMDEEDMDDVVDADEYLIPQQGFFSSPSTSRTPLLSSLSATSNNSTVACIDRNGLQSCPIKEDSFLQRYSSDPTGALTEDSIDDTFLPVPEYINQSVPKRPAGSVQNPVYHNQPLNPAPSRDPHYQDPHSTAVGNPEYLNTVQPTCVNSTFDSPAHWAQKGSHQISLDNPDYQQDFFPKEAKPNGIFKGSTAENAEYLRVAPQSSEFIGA
Transcription factor p65 (Homo sapiens), sequence (Q04206 whole entry): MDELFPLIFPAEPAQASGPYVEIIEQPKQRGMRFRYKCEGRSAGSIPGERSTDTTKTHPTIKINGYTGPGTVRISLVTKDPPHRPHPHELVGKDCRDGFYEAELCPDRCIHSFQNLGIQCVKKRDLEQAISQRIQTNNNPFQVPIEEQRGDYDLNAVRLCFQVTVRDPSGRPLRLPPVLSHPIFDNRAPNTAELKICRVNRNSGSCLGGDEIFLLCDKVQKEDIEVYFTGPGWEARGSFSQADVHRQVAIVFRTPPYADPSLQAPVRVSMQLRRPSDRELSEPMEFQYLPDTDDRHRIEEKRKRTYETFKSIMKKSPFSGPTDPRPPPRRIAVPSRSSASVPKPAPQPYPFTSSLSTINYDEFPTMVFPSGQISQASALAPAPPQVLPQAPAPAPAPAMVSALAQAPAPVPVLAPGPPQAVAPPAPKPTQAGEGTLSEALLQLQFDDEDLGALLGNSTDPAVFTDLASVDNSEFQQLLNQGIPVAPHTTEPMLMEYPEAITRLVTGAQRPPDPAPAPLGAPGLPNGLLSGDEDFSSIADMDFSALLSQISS
Receptor tyrosine-protein kinase erbB-4 (Homo sapiens), sequence (Q15303 whole entry): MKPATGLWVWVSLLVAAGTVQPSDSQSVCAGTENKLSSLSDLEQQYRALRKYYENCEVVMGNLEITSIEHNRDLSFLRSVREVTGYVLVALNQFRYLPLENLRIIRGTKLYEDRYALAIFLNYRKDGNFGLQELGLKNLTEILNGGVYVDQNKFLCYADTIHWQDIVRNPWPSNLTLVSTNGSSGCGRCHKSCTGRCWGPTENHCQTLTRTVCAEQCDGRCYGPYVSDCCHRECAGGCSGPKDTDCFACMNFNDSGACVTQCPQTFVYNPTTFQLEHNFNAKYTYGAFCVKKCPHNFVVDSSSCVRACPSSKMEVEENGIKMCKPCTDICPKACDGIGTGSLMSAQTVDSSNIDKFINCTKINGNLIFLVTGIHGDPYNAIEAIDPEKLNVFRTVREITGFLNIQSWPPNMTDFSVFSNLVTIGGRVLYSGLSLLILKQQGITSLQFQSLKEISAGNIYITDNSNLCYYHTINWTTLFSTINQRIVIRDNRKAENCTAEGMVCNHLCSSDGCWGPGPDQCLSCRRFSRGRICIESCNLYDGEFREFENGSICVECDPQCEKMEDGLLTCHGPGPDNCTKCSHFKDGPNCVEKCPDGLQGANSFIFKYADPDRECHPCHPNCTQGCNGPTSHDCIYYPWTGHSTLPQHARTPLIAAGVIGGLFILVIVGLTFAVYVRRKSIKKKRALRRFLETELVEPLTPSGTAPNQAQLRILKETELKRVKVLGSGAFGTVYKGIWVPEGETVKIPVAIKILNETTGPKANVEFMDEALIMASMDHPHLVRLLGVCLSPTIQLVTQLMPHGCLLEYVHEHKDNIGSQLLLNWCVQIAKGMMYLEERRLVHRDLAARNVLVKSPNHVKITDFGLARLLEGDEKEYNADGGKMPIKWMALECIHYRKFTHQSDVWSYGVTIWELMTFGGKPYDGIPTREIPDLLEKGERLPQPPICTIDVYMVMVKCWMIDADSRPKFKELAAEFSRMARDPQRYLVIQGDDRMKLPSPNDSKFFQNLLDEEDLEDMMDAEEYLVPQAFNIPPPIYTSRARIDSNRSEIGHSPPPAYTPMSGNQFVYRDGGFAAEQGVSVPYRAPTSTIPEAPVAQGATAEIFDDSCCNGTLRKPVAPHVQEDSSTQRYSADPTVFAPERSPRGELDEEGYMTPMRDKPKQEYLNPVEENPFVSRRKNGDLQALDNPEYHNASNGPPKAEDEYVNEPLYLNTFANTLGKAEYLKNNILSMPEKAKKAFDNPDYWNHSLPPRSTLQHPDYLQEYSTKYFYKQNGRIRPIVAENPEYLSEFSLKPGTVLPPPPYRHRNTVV
Serine/threonine-protein kinase pim-1, sequence (P11309 whole entry, looked up): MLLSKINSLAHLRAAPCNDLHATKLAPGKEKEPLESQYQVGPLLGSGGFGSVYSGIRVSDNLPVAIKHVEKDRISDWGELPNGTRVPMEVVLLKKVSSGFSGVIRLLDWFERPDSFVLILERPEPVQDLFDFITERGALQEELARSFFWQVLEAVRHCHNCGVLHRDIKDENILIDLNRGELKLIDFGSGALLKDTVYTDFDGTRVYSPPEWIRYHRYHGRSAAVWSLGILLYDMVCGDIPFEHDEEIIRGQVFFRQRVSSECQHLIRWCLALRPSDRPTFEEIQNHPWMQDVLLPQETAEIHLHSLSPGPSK

| solubility [5] | pIC50 [7] | pIC50 (cells) | GI50 (MDA-MB-231 [8]) [µM] | half-life at 0.5 µM [10] [h] | clearance [11] [mL/min/kg] | Cmax [12] [ng/mL] | Tmax [13] [h] | concentration at 24 h [14] [ng/mL] | half-life [15] [h] | AUC(0-t) at 24 h [16] [ng·h/mL] | AUC(0-inf) [17] [ng·h/mL] | CL/F [18] [mL/min/kg] | inhibition [27] [%] | Structure (SMILES) | inhibition (Homo sapiens) [%] | Activity (Mus musculus [20]) | Activity (Mus musculus [21]) | Activity (Mus musculus [22]) | Activity (Mus musculus [23]) | Activity (Mus musculus [24]) | other results |
| --- | --- | --- | --- | --- | --- | --- | --- | --- | --- | --- | --- | --- | --- | --- | --- | --- | --- | --- | --- | --- | --- |
| Soluble | – | – | – | – | – | – | – | – | – | – | – | – | – | COc1cc2ncnc(Nc3ccc(F)c(Cl)c3)c2cc1OCCCN1CCOCC1 [GEFITINIB] | – | – | – | – | – | – | inhibition [1]: inactive; inhibition [2]: inactive; TGI (MDA-MB-231 [3]): Active; inhibition [4]: inactive; inhibition [6]: 46 to 76% |
| Soluble | 7.22 | 6.52 | 1.1 | 2.32 | 19 | 327 | 8 | 79 | 7.8 | 5440 | 6330 | 26.3 | 87.6 | Fc1cc(F)cc(NC(=S)Nc2ccc3ncnc(Nc4cccc(Cl)c4)c3c2)c1 | 73.5 | Non-Toxic | Non-Toxic | Non-Toxic | Non-Toxic | Non-Toxic | inhibition [9]: inactive; TGI (MDA-MB-231 [19]): Active; TGI (MDA-MB-231 [25]): Active; inhibition [26]: inactive |
| – | 6.92 | 6.15 | – | – | – | – | – | – | – | – | – | – | 60 | S=C(Nc1ccc2ncnc(Nc3cccc(Cl)c3)c2c1)Nc1ncc(Cl)s1 | 88.2 | – | – | – | – | – | growth inhibition (GI) (MDA-MB-231 [28]): inactive |
| Soluble | 6.86 | 6.22 | 0.9 | 0.367 | 51 | 101 | 1 | 3.5 | 4.3 | 1040 | 1060 | 157 | 56.4 | FC(F)(F)c1csc(NC(=S)Nc2ccc3ncnc(Nc4cccc(Cl)c4)c3c2)n1 | 92 | Non-Toxic | Non-Toxic | Non-Toxic | Non-Toxic | Non-Toxic | – |
